From PubChem BioAssay
Compounds with a hit are over-represented: about 1.6% of the library has one in this group of screens.
PKA-R1A act: activators of PKA-R1A holoenzyme, primary screen, biochemical, fluorescence polarization, Cy5-IP20, bovine R1A, mouse PKAc; PKA-R1A dissociation; scaled: DMSO 0%, 113 µM cGMP 100%; activation, % at 11.4 µM; hit rate 0.083% among 340,000; AID 504707, 2011; cAMP-dependent protein kinase type I-alpha regulatory subunit (Bos taurus) + …;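 active means percent activation above the mean of all tested compounds plus 3 SD, cut at about 19% in these data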;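 further: higher means more PKAc released from R1A so a rise in polarization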
NR2E3 ag-1: NR2E3 agonists in two-hybrid cells, primary screen, cell-based, luminescence, CHO-S, Gal4-NCOR/VP16-NR2E3; luciferase; inhibition of corepressor binding, % at 3.98 µM; hit rate 0.35% among 360,000; AID 602229, 2012;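 active means inhibition above the mean of all tested compounds plus 3 SD, cut at about 70% in these data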;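 further: higher means lower luciferase signal from less NR2E3 corepressor binding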
Target sequence (Q9Y5X4 whole entry, looked up, the tested form may be a part): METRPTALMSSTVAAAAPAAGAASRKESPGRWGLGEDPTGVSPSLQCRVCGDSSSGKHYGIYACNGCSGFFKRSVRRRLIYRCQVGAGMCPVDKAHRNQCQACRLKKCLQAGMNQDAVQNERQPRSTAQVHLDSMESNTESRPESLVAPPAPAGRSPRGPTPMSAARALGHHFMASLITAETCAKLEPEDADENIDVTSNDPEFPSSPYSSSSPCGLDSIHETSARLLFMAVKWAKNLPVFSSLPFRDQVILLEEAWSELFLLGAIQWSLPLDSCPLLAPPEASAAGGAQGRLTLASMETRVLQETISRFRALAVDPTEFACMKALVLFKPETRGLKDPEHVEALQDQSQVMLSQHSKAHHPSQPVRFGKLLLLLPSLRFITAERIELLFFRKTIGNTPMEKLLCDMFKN
PG9 binder: binders of HIV-1 gp120 antibody PG9, primary screen, biochemical, TR-FRET; HIV-1 gp120 / PG9 antibody interaction; inhibition, % at 6.7 µM; hit rate 0.43% among 360,000; TR-FRET gp120-PG9 antibody binding; in the data active means inhibition above about 8.5%
NR2E3 ag-2: inhibitors of NR2E3-RetCOR corepressor binding, primary screen, NR2E3 agonist project, biochemical, TR-FRET, GST-NR2E3, biotin-RetCOR. Photoreceptor-specific nuclear receptor (Homo sapiens), Q9Y5X4. AID 2300, 2010. inhibition of corepressor binding, % at 4.78 µM. 1536-well. hit rate 0.12% among 320,000;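 active means percent inhibition above the cutoff of mean plus 3 SD of all tested compounds, set per screening campaign, cut at about 20% in these data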
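Material: NR2E3–RetCOR corepressor complex / Amount: 1.35 nM GST-NR2E3 / Medium: Tris pH 7.5 / Compound: single nominal compound dose of 4.8 µM / Incubation: 5 h at 4 °C / Technique: TR-FRET, Eu(K)-anti-GST donor, streptavidin-D2 acceptor, ex 340, em 617/671 nm / Read-out basis: percent loss of FRET ratio relative to control wells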
Rev-erbA mod: modulators of Rev-erb alpha DNA binding, primary screen, biochemical, FITC-DNA, fluorescence polarization, uHTS; Rev-erbα–FITC-DNA binding, 90 min; activity, % at 10 µM; hit rate 0.79% among 370,000; AID 1259318, 2017;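 active means activity above about 14%, limit read from the data; passing the limit was not always enough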
PKA-R2B act: activators of PKA-R2B holoenzyme, primary screen, biochemical, fluorescence polarization, Cy5-IP20, human | PKA-R2B holoenzyme dissociation; R2B truncated from residue 108, S112A mutant; 0% DMSO only, 100% 113 µM cGMP | hit rate 0.079% among 340,000 | cAMP-dependent protein kinase catalytic subunit beta (Homo sapiens) + cAMP-dependent … | AID 504700, 2011 | activation, % at 11.4 µM;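 active means activation above a cutoff set at the mean over all compounds plus 3 SD, cut at about 18% in these data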;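 further: higher means more holoenzyme dissociation and a rise in polarization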
NR2E3 ag conf: NR2E3 agonist confirmation in cells, cell-based, luminescence, CHO-S two-hybrid | inhibition, % at 3.98 µM | hit rate 51% among 2,300 | CHO-S mammalian two-hybrid NR2E3-NCOR, luciferase luminescence | shares compounds with NR2E3 ag-1;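 active means average inhibition above a cutoff equal to the mean inhibition of all tested compounds plus one SD, cut at about 70% in these data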
VP16 counter: GAL4-VP16 reporter modulators, confirmation, counter-screen for NR2E3 agonist project, cell-based, luminescence, CHO-S, high throughput; AID 624379, 2012; shares compounds with NR2E3 ag-1; CHO-S GAL4-VP16 luciferase reporter; hit rate 29% among 2,300; inhibition, % at 3.98 µM;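 active means mean inhibition above a cutoff equal to the average over all tested compounds plus one standard deviation, cut at about 70% in these data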;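 further: luciferase from a UAS reporter driven by GAL4-VP16 transactivation; higher means less reporter light so more repression of VP16 activity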
A number is an active result; i = inactive; nt = no result given.

SMILES | PKA-R1A act | NR2E3 ag-1 | PG9 binder | NR2E3 ag-2 | Rev-erbA mod | PKA-R2B act | NR2E3 ag conf | VP16 counter
Cc1ccc(NC(=O)C2CCCN(c3nnc(-n4cccc4)s3)C2)cc1C (configuration not stated) | nt | nt | nt | nt | i | nt | nt | nt
COc1cccc(CNc2nc(NCc3ccccc3)nc3ccsc23)c1 | nt | i | i | nt | i | nt | i | i
CN(C)c1ccc(N=Nc2ccc(S(N)(=O)=O)cc2)cc1 | i | i | i | i | i | i | nt | nt
O=c1[nH][nH]c(-c2ccccc2)c1C=Nc1ccc(OC(F)(F)F)cc1 | i | i | i | i | i | i | i | i
COc1ccc(C(=O)OCCN2CCN(C3CN(Cc4cn(Cc5cccc(C)c5)nn4)S(=O)(=O)C3)CC2)cc1OC (configuration not stated) | nt | nt | nt | nt | i | nt | nt | nt
CCN[C@@H]1C[C@H](N)[C@@H](O[C@H]2OC(CN)=CC[C@H]2N)[C@H](O)[C@H]1OC1OC[C@](C)(O)[C@H](NC)[C@H]1O (some centres not stated) | nt | nt | nt | nt | i | nt | nt | nt
Cc1cc(C)c(CN2CCN(C(=O)Cn3cnc4c(OCc5ccccc5)ncnc43)CC2)c(C)c1 | i | 71 | i | nt | i | i | i | i
O=C(NCc1cccnc1)c1cc(C(=O)C2CC2)c[nH]1 | i | i | i | i | i | i | nt | nt
Cc1nnnn1/C(=C\c1ccccc1)C(=O)OCC(=O)Nc1ccc(Cl)cc1F | i | i | i | i | i | i | i | i
COc1ccc(C(=O)C2CCCN(S(=O)(=O)c3ccc(C(C)=O)cc3)C2)c(C)c1 (configuration not stated) | i | 82.8 | i | i | i | i | i | i
O=C1CSC(=Nc2ccc(Cl)cc2)N1Cc1ccco1 | i | i | i | i | i | i | nt | nt
Cc1cc(N2CCN(c3ccccc3)CC2)n2ncnc2n1 | i | i | i | i | i | i | nt | nt
COC(=O)c1cc(CSc2nc3ccccc3c(=O)n2C)oc1C | i | 87 | i | i | i | i | 83 | 71
CCOC(=O)C1=NOC(C(C)=O)(C(=O)Nc2cc(C)cc(C)c2)C1 (configuration not stated) | nt | nt | nt | nt | i | nt | nt | nt
CCN(CC)c1ccc(Nc2nc(N3CCOCC3)c3ccccc3n2)cc1 | i | 72.5 | i | i | i | i | 74.5 | i
O=C(NCCN1CCC(Cc2ccccc2)CC1)C1CCCN(S(=O)(=O)c2ccc([N+](=O)[O-])cc2)C1 (configuration not stated) | nt | nt | nt | nt | i | nt | nt | nt
Cc1cccc(N2CCN(C(=O)CSCc3c(C)noc3C)CC2)c1C | i | i | nt | i | nt | i | 87 | i
COCCNC(=S)N/N=C/c1ccccc1C(=O)O | i | i | i | i | i | i | nt | nt
COc1ccc(Nc2nc(N3CCCC3)c3ccccc3n2)cc1 | i | i | i | i | i | i | i | i
Cc1ccc(S(=O)(=O)N2[C@@H](c3ccc(Br)cc3)C(C(=O)O)=CC[C@H]2c2ccc(Cl)c(Cl)c2)cc1 | i | 76 | i | nt | i | i | 74 | i
O=c1c2cc3cccnc3nc2ncn1Cc1cccs1 | nt | nt | nt | nt | i | nt | nt | nt
CCCCCCCCCCCCOC(=O)CS(=O)(=O)O | nt | nt | nt | nt | i | nt | nt | nt
N#C/C(=N\Nc1ccc(Cl)cc1)C(=O)c1ccsc1 | i | 81 | i | i | i | i | 100 | 88
